How the values were obtained:
[1] = PK of TRH and 79 after oral administration to fasted conscious rats; assay type: in vivo, rat
In short: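 Male Wistar rats (10–11 weeks, 230–274 g, n ≥ 4), fasted from the evening before dosing to the 12 h sample. Jugular cannula placed under isoflurane 2–3 days before. Single p.o. dose of 40 mg/4 mL/kg in saline. Heparinized blood (~0.3 mL) drawn via cannula; plasma deproteinized with methanol; HPLC with UV absorbance detection. Cmax, Tmax, AUC0–8h given as mean ± SD.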

rats = test: Acute lethal dose, single oral administration in rats; assay type: in vivo, rat
human TRH-R = details: read-out: Ki for human TRH-R; in vitro binding, reported previously; cited from earlier work
[2] = Stability in rat plasma, cerebrum and cerebellum homogenate at 37 °C; assay type: in vitro ADME; details: for compound remaining, cerebellum: rat cerebellum homogenate; for compound remaining, cerebrum: rat cerebrum homogenate; for compound remaining, plasma: rat plasma
CYP2C8 = molecular target: T1, CYP2C8 (Homo sapiens, UniProt P10632); test: Direct CYP inhibition, CYP2C8; assay type: in vitro ADME
T1 sequence (P10632 1-490): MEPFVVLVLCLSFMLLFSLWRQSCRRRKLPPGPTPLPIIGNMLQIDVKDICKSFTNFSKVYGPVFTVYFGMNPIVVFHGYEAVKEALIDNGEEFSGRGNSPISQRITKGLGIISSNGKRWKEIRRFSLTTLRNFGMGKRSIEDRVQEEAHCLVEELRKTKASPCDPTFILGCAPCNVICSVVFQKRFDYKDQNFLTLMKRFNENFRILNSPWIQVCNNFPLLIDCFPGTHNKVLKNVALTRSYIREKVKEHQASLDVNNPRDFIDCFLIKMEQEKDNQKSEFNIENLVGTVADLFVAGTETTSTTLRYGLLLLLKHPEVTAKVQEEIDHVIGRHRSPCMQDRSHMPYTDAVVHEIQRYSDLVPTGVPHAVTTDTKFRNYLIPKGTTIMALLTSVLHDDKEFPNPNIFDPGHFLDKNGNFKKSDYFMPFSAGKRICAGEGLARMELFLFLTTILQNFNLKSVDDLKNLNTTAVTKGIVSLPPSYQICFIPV

[3] = system: CYP1A2, CYP2A6, CYP2B6, CYP2C9, CYP2C19, CYP2D6, CYP2E1, CYP3A4/5, CYP4A11; test: Direct CYP inhibition, 10 CYP enzymes; assay type: in vitro ADME; details: human
[4] = system: CYP1A2, CYP2A6, CYP2B6, CYP2C8, CYP2C9, CYP2C19, CYP2D6, CYP2E1, CYP3A4/5, CYP4A11; test: Direct CYP inhibition, 10 CYP enzymes; assay type: in vitro ADME; details: human
[5] = system: rats with Ara-C-induced cerebellar damage; test: Ara-C-induced cerebellar ataxia in rats, open field fall index; assay type: in vivo, rat; details: 79 10 and 30 mg/kg p.o. once daily for 7 days, vs control
plasma TSH level = test: TSH releasing activity after oral administration in rats; assay type: in vivo; details: rat
In short: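 Male Sprague-Dawley rats (258–320 g, n ≥ 4, fed), dosed p.o. at 0.1 or 1 mg/2 mL/kg in water. Blood taken by decapitation at scheduled times, clotted 30 min at 25 °C, centrifuged for serum. TSH measured by [125I] rat TSH assay kit with magnetic separation. Mean ± SD.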

[6] = system: reserpine-induced hypothermia mice; test: Antagonistic effect on reserpine-induced hypothermia in mice; assay type: in vivo; details: p.o.
In short: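 Male ddY mice (bought at 6 weeks, 1-week quarantine, ~25 °C). Reserpine 3 mg/kg s.c.; mice with rectal temperature ≤30 °C about 18 h later were used. Test compound in saline p.o. at 5 μmol/kg, TRH at 50 μmol/kg, saline controls. Rectal temperature by thermistor before and up to 7 h post-dose. Trapezoidal AUC0–7h, with saline AUC subtracted. Mean ± SD, ≥3 animals.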

[7] = male, Wistar, rat, plasma, po, 40 mg/kg

C[C@@H]1OC(=O)N[C@@H]1C(=O)N[C@@H](Cc1cscn1)C(=O)N1CCC[C@H]1C [Compound 79, 1-{N-[(4S,5S)-(5-Methyl-2-oxooxazolidine-4-yl)carbonyl]-3-(thiazol-4-yl)-L-alanyl}-(2R)-2-methylpyrrolidine trihydrate]
Cmax and AUC0–8h relative to TRH ([1]; fasted rats, p.o. 40 mg/kg): over 12 times | AUC(0-t) [1, 7]: 817 ± 349 ng·h/mL | Cmax [1, 7]: 636 ± 232 ng/mL | Tmax [1, 7]: 15 min | acute lethal dose (rats): over 2000 mg/kg | Ki (human TRH-R): 702 nM | compound remaining, cerebellum ([2]; 15 min): 100 ± 0.0% | compound remaining, cerebellum ([2]; 30 min): 99.9 ± 0.0% | compound remaining, cerebellum ([2]; 60 min): 99.7 ± 0.0% | compound remaining, cerebellum ([2]; 120 min): 99.6 ± 0.1% | compound remaining, cerebellum ([2]; 180 min): 99.5 ± 0.1% | compound remaining, cerebrum ([2]; 15 min): 100.2 ± 0.2% | compound remaining, cerebrum ([2]; 30 min): 100.2 ± 0.1% | compound remaining, cerebrum ([2]; 60 min): 100.3 ± 0.1% | compound remaining, cerebrum ([2]; 120 min): 99.9 ± 0.1% | compound remaining, cerebrum ([2]; 180 min): 99.7 ± 0.1% | compound remaining, plasma ([2]; 15 min): 100 ± 0.1% | compound remaining, plasma ([2]; 30 min): 99.8 ± 0.1% | compound remaining, plasma ([2]; 60 min): 99.6 ± 0.3% | compound remaining, plasma ([2]; 120 min): 99.8 ± 0.2% | compound remaining, plasma ([2]; 180 min): 99.8 ± 0.1% | inhibition at 300 μM (CYP2C8): ~20% | inhibition at 300 μM [3]: ≤ 10% | inhibition at 300 μM [4]: ≤ 50% | fall index [5]: significant decrease | plasma TSH level (plasma TSH level; p.o. 0.1 mg/kg, at 0.5 h): 46.8 ng/mL | plasma TSH level (plasma TSH level; p.o. 1 mg/kg, at 0.5 h): 80.4 ng/mL | plasma TSH level (plasma TSH level; p.o. 0.1 and 1 mg/kg, at 24 h): recovered to vehicle levels | rectal temperature compared with saline levels ([6]; 79 5 μmol/kg from 2 to 7 h, TRH 50 μmol/kg from 0 to 7 h): > 2.5 °C | rectal temperature ΔAUC0–7h = AUC0–7h(compounds) – AUC0–7h(saline) ([6]; reserpine-induced hypothermia mice, TRH 50 μmol/kg, 79 5 μmol/kg): 28.0 ± 4.3 °C·h | rectal temperature AUC0–7h ([6]; reserpine-induced hypothermia mice, TRH 50 μmol/kg, 79 5 μmol/kg, mean ± SD): 233.4 ± 4.3 °C·h
